Test results reported in ChEMBL document CHEMBL1932929, “Lead optimization of 2-(piperidin-3-yl)-1H-benzimidazoles: identification of 2-morpholin- and 2-thiomorpholin-2-yl-1H-benzimidazoles as selective and CNS penetrating H₁-antihistamines for insomnia” (Bioorg Med Chem Lett, 2012).

How the values were obtained:
[1] = Drug uptake in brain of Sprague-Dawley rat at 30 mg/kg, po measured after 4 hrs; type: ADME, organism-based; set-up: dose 30 mg/kg, route oral; settings: read-out: Drug uptake
How it was run: (§1)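 Single oral dose to Sprague Dawley rats; plasma and brain levels measured at 4 h; brain/plasma ratio taken from these 4 h levels.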

[2] = Ratio drug uptake in brain to plasma of Sprague-Dawley rat at 30 mg/kg, po measured after 4 hrs; type: ADME, organism-based; set-up: dose 30 mg/kg, route oral; settings: read-out: BPR; how it was run: as §1
[3] = Drug uptake in plasma of Sprague-Dawley rat at 30 mg/kg, po measured after 4 hrs; type: ADME, organism-based; set-up: dose 30 mg/kg, route oral; settings: read-out: Drug uptake; how it was run: as §1
[4] = Lipophilicity, log P of the compound; type: physicochemical; settings: octanol/water
How it was run: (§2)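 Calculated values, not experimentally measured.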

[5] = Dissociation constant, pKa of the compound; type: physicochemical; how it was run: as §2
[6] = Drug uptake in brain of Sprague-Dawley rat at 10 mg/kg, po measured after 4 hrs; type: ADME, organism-based; set-up: dose 10 mg/kg, route oral; settings: read-out: Drug uptake

SMILES | logP [4] | pKa [5] | further results
COc1ccc(Cn2c([C@H]3CNCCS3)nc3ccccc32)cc1 |  |  | concentration at 4 h [1]: 380 ng/g; Kp at 4 h [2]: 1.4; concentration at 4 h [3]: 0.26 µg/mL
Cc1ccc(Cn2c(C3CNCCO3)nc3ccccc32)cc1C (single isomer, unassigned; (+)) | 3.4 | 7.4 | 
CN(CC1CCOCC1)C1CCN(c2nc3ccccc3n2Cc2ccc(F)cc2)CC1 |  |  | concentration at 4 h [6]: 94 ng/g
Cc1ccc(Cn2c([C@@H]3CNCCS3)nc3ccccc32)cc1C | 3.3 | 7.5 | 
